Measured values from PubChem BioAssay AID623977 (Vanderbilt High Throughput Screening Facility, 2012).

Molecular target: G protein-activated inward rectifier potassium channel 2 (Homo sapiens) + G protein-activated inward rectifier potassium channel 1 (Homo sapiens) (UniProt P48051+P48549)
Assay: activation of GIRK1/2 current, electrophysiology – HEK-293 hGIRK1/2, whole-cell voltage clamp, Ba2+-sensitive current, orthogonal assay for GIRK activator project, confirmation (AID 623977)
Conditions: HEK-293 hGIRK1/2, whole-cell patch clamp current
Method in brief: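 Assay system: stable hGIRK1/2 HEK-293 cells / Medium: 20 mM K+ bath, pH 7.4, KCl pipette solution / Dosing: test compound diluted in 20 mM K+ bath solution / Timing: cells patched 24–72 h after plating / Technique: whole-cell patch clamp, -70 mV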

Chain of G protein-activated inward rectifier potassium channel 2 (Homo sapiens) + G protein-activated inward rectifier potassium channel 1 (Homo sapiens) (P48051 whole entry, looked up): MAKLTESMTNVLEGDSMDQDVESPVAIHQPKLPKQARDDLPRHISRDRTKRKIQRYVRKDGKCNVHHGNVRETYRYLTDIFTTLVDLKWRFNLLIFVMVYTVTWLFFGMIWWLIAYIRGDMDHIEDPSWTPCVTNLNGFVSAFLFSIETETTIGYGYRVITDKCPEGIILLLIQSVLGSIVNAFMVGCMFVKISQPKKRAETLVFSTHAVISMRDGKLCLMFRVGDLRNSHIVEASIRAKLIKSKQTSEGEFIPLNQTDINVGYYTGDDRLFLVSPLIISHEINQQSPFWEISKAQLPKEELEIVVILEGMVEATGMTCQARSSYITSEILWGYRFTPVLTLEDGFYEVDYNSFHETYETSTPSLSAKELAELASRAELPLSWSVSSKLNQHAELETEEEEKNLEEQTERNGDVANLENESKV
Chain of G protein-activated inward rectifier potassium channel 2 (Homo sapiens) + G protein-activated inward rectifier potassium channel 1 (Homo sapiens) (P48549 whole entry, looked up): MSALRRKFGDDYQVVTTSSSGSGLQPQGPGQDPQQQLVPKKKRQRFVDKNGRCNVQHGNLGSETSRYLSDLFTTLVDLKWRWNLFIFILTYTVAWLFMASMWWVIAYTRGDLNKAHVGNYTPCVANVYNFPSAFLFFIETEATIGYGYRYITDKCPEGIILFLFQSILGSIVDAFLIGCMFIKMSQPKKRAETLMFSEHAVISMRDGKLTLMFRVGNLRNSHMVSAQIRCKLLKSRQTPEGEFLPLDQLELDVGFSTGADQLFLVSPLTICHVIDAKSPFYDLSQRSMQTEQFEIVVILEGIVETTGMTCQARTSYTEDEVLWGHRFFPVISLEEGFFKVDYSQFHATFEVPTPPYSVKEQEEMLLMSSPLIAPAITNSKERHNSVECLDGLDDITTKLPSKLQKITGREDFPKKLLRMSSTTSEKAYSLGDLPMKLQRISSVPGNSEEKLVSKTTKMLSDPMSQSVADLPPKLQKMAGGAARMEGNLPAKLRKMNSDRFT

Cc1cc(NC(=O)Nc2ccc(F)c(F)c2)n(-c2ccccc2)n1 showed an EC50 of 54.1 nM.
